Assay results taken from ChEMBL document CHEMBL1128667 (J Med Chem, 1995).

Tests used:
[1] = Ability to inhibit [3H](+)-pentazocine binding to guinea pig brain Sigma receptor type 1
Sigma 2 receptor [2] = experiment: Ability to inhibit [3H](+)-DTG binding to rat liver Sigma receptor type 2 in presence of dextrallorphan
Outline: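 Rat liver membranes (male Sprague–Dawley, 150–200 g; Tris/sucrose homogenisation, differential centrifugation, 25 °C preincubation). 160 μg protein with 5 nM [3H]DTG plus 1 μM dextrallorphan to mask σ1, 50 mM Tris-HCl pH 8.0, 120 min at 25 °C. Nonspecific with 10 μM haloperidol. Filtration. 12 concentrations (0.05–10 000 or 0.5–100 000 nM); Ki via Cheng–Prusoff with Scatchard Kd; 2–3 experiments in duplicate, ±SEM.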

Mu-type opioid receptor = Mu-type opioid receptor (Rattus norvegicus, UniProt P33535); experiment: Ability to inhibit [3H]DAMGO binding to rat brain Opioid receptor mu 1
Outline: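 Rat brain membranes labelled with [3H]DAMGO (1-3 nM), 4 h at 25 °C in 50 mM Tris-HCl pH 7.4 with protease inhibitor cocktail. Nonspecific with 20 μM levallorphan. 8–10 concentrations, run twice; dilutions in Tris with 1 mg/mL BSA, 1 mM stocks in Tris containing 10% DMSO/5% Emulphor. IC50 and slope factor from curve fitting.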

[3] = molecular target: Delta-type opioid receptor (Rattus norvegicus, UniProt P33533); experiment: Ability to inhibit [3H]DADLE binding to rat brain delta receptor
Outline: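 [3H]DADLE (1.7-2.5 nM) on rat brain membranes, 3-4 h at 25 °C in 10 mM Tris-HCl pH 7.4 with 100 mM choline chloride, 3 mM MnCl2, 100 nM DAMGO blocking μ sites, and protease inhibitors. Nonspecific with 20 μM levallorphan. 8–10 concentrations, run twice; dilutions in Tris/1 mg/mL BSA. IC50 and slope factor from curve fitting.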

[4] = molecular target: Kappa-type opioid receptor (Cavia porcellus, UniProt P41144); experiment: Ability to inhibit [3H]U-69593 binding to guinea pig Opioid receptor kappa 1
Outline: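 Guinea pig brain membranes depleted of μ and δ sites by BIT/FIT pretreatment, labelled with [3H]U69,593 (1.2-2.3 nM), 4-6 h at 25 °C in 50 mM Tris-HCl pH 7.4 with protease inhibitors and 1 μg/mL captopril. Nonspecific with 1 μM U69,593. 8–10 concentrations, run twice; IC50 and slope factor from curve fitting.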

Sigma 2 receptor [5] = experiment: Ratio of binding affinity towards guinea-pig brain […] receptor to rat liver sigma-2 receptor

Kappa-type opioid receptor, sequence (P41144 whole entry): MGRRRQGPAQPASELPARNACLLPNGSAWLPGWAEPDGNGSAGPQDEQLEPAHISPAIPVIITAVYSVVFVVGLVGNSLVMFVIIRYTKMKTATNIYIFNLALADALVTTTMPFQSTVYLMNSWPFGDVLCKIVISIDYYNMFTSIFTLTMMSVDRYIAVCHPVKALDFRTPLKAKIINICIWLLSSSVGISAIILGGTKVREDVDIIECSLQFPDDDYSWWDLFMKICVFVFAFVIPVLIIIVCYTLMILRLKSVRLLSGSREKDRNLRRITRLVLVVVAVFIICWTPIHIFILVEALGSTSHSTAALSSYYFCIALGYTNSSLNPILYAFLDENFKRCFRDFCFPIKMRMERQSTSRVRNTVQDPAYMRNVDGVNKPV
Mu-type opioid receptor, sequence (P33535 whole entry): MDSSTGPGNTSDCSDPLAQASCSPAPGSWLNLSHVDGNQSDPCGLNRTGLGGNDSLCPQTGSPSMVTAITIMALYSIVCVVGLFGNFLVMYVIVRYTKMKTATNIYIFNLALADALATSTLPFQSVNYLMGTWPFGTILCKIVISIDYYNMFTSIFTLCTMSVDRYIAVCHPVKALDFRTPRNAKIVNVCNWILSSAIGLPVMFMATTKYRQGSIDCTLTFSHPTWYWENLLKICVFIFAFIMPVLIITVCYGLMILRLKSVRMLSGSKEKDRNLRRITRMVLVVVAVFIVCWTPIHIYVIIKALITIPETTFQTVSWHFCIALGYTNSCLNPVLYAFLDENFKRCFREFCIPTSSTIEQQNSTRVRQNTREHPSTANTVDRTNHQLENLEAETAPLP
Delta-type opioid receptor, sequence (P33533 whole entry): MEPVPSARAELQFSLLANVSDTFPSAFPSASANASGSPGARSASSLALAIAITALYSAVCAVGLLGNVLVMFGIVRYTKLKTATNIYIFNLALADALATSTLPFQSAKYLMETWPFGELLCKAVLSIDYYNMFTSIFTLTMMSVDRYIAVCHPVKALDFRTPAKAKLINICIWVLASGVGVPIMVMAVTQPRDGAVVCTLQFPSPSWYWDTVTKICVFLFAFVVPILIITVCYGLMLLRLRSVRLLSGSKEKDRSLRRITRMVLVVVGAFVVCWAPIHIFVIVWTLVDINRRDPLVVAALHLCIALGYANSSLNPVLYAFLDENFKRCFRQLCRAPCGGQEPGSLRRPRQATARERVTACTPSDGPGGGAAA

Compound	Ki [1]	Ki (Sigma 2 receptor [2])	Ki (Mu-type opioid receptor)	Ki [3]	Ki [4]	Ratio (Sigma 2 receptor [5])
CN1CCC2(c3cccc(O)c3)CC(=O)/C(=C/c3ccc(Cl)c(Cl)c3)C1C2 (stereo in doubt; 3)	65.3 nM	71.8 nM	–	–	–	–
CN1CCC2(c3cccc(O)c3)CC(=O)/C(=C/c3ccc(Cl)cc3)C1C2 (stereo in doubt; 5) [listing 1 of 2 here]	–	9.5 nM	21.6 nM	> 1000 nM	–	–
CN1CCC2(c3cccc(O)c3)CC(=O)/C(=C/c3ccc(Cl)cc3)C1C2 (single isomer, unassigned; (-)) [listing 1 of 2 here]	–	26.5 nM	48.2 nM	> 500 nM	> 500 nM	–
CN1CCC2(c3cccc(O)c3)CC(=O)/C(=C/c3ccc4ccccc4c3)C1C2 (stereo not drawn)	–	80.2 nM	2.2 nM	142 nM	> 500 nM	0.21
CN1CCC2(c3cccc(O)c3)CC(=O)/C(=C/c3ccc(Cl)cc3)C1C2 (stereo in doubt; 5) [listing 2 of 2 here]	–	–	–	–	–	4
COc1cccc(/C=C2/C(=O)CC3(c4cccc(O)c4)CCN(C)C2C3)c1 (single isomer, unassigned; (+)) [listing 1 of 2 here]	–	38.2 nM	12.6 nM	175 nM	–	–
CN1CCC2(c3cccc(O)c3)CC(=O)CC1C2 (single isomer, unassigned; (+))	–	–	35.5 nM	505 nM	2540 nM	–
CN1CCC2(c3cccc(O)c3)CC(=O)/C(=C/c3cccc(Cl)c3)C1C2 (stereo in doubt; (+)-7) [listing 1 of 2 here]	–	–	–	–	–	138
CN1CCC2(c3cccc(O)c3)CC(=O)/C(=C/c3ccc(Cl)c(Cl)c3)C1C2 (single isomer, unassigned; (-))	–	35.5 nM	45.1 nM	> 500 nM	–	–
CN1CCC2(c3cccc(O)c3)CC(=O)/C(=C/c3cccc(Cl)c3)C1C2 (stereo in doubt; (+)-7) [listing 2 of 2 here]	–	22.4 nM	11.8 nM	217 nM	> 500 nM	–
CN1CCC2(c3cccc(O)c3)CC(=O)/C(=C/c3ccc(I)cc3)C1C2 (single isomer, unassigned; (+))	–	52.6 nM	26.7 nM	321 nM	> 1000 nM	32
CN1CCC2(c3cccc(O)c3)CC(=O)/C(=C/c3ccccc3)C1C2 (single isomer, unassigned; (+)) [listing 1 of 2 here]	–	16.5 nM	37.6 nM	735 nM	1090 nM	–
COc1cccc(/C=C2/C(=O)CC3(c4cccc(O)c4)CCN(C)C2C3)c1 (stereo in doubt; 6) [listing 1 of 2 here]	–	44.3 nM	11.8 nM	> 400 nM	> 500 nM	–
CN1CCC2(c3cccc(O)c3)CC(=O)/C(=C/c3ccccc3)C1C2 (stereo in doubt; 2) [listing 1 of 2 here]	–	–	–	–	–	0.63
COc1cccc(C23CCN(C)C(C2)/C(=C\c2ccccc2)C(=O)C3)c1 (single isomer, unassigned; (+)) [listing 1 of 2 here]	–	52 nM	–	–	> 500 nM	–
CN1CCC2(c3cccc(O)c3)CC(=O)/C(=C/c3ccc(Cl)c(Cl)c3)C1C2 (single isomer, unassigned; (+))	–	13.4 nM	4.5 nM	271 nM	–	–
CN1CCC2(c3cccc(O)c3)CC(=O)/C(=C/c3ccccc3)C1C2 (stereo in doubt; (-)-2) [listing 1 of 2 here]	–	–	–	–	–	0.06
COc1cccc(C23CCN(C)C(C2)/C(=C\c2ccccc2)C(=O)C3)c1 (single isomer, unassigned; (+)) [listing 2 of 2 here]	–	–	–	–	–	2.8
COc1cccc(C23CCN(C)C(C2)/C(=C\c2ccccc2)C(=O)C3)c1 (stereo in doubt; 10) [listing 1 of 2 here]	–	–	–	–	–	1.7
CN1CCC2(c3cccc(O)c3)CC(=O)/C(=C/c3cccc(I)c3)C1C2 (stereo not drawn)	–	24 nM	9.1 nM	141 nM	> 500 nM	68
CN1CCC2(c3cccc(O)c3)CC(=O)/C(=C/c3cccc(Cl)c3)C1C2 (stereo in doubt; 7) [listing 1 of 2 here]	–	34.5 nM	23.2 nM	222 nM	246 nM	–
COc1cccc(/C=C2/C(=O)CC3(c4cccc(O)c4)CCN(C)C2C3)c1 (single isomer, unassigned; (-)) [listing 1 of 2 here]	–	46.3 nM	31.4 nM	> 400 nM	–	–

Compound	Ki [1]	Ki (Sigma 2 receptor [2])	Ki (Mu-type opioid receptor)	Ki [3]	Ki [4]	Ratio (Sigma 2 receptor [5])
CN1CCC2(c3cccc(O)c3)CC(=O)/C(=C/c3ccc(Cl)cc3)C1C2 (stereo in doubt; (+)-5) [listing 1 of 2 here]	–	–	–	–	–	119
CN1CCC2(c3cccc(O)c3)CC(=O)/C(=C/c3ccccc3)C1C2 (stereo in doubt; (-)-2) [listing 2 of 2 here]	–	154 nM	392 nM	1990 nM	889 nM	–
CN1CCC2(c3cccc(O)c3)CC(=O)/C(=C/C3CC3)C1C2 (stereo not drawn)	–	356 nM	11.2 nM	> 1000 nM	> 500 nM	0.18
COc1cccc(/C=C2/C(=O)CC3(c4cccc(O)c4)CCN(C)C2C3)c1 (single isomer, unassigned; (-)) [listing 2 of 2 here]	–	–	–	–	–	0.12
CN1CCC2(c3cccc(O)c3)CC(=O)/C(=C/c3cccc(Cl)c3)C1C2 (stereo in doubt; 7) [listing 2 of 2 here]	–	–	–	–	–	1.5
CN1CCC2(c3cccc(O)c3)CC(=O)/C(=C/c3ccccc3)C1C2 (stereo in doubt; 2) [listing 2 of 2 here]	23.3 nM	37 nM	–	–	–	–
COc1ccc(/C=C2/C(=O)CC3(c4cccc(O)c4)CCN(C)C2C3)cc1 (single isomer, unassigned; (+)) [listing 1 of 2 here]	–	21.6 nM	3.9 nM	127 nM	> 500 nM	–
COc1cccc(C23CCN(C)C(C2)/C(=C\c2ccccc2)C(=O)C3)c1 (stereo in doubt; 10) [listing 2 of 2 here]	138 nM	81.7 nM	> 250 nM	> 500 nM	> 1000 nM	–
COc1cccc(/C=C2/C(=O)CC3(c4cccc(O)c4)CCN(C)C2C3)c1 (stereo in doubt; 6) [listing 2 of 2 here]	–	–	–	–	–	0.18
CN1CCC2(c3cccc(O)c3)CC(=O)/C(=C/c3ccccc3)C1C2 (single isomer, unassigned; (+)) [listing 2 of 2 here]	–	–	–	–	–	79
CN1CCC2(c3cccc(O)c3)CC(=O)CC1C2 (stereo in doubt; (-)-1)	–	25 nM	–	–	–	–
COc1ccc(/C=C2/C(=O)CC3(c4cccc(O)c4)CCN(C)C2C3)cc1 (single isomer, unassigned; (-)) [listing 1 of 2 here]	–	81.3 nM	27 nM	> 500 nM	–	–
CN1CCC2(c3cccc(O)c3)CC(=O)/C(=C/c3cccc(Cl)c3)C1C2 (stereo in doubt; (-)-7) [listing 1 of 2 here]	–	123 nM	47.6 nM	386 nM	> 500 nM	–
COc1cccc(/C=C2/C(=O)CC3(c4cccc(O)c4)CCN(C)C2C3)c1 (single isomer, unassigned; (+)) [listing 2 of 2 here]	–	–	–	–	–	157
CN1CCC2(c3cccc(O)c3)CC(=O)/C(=C/c3cccc(Cl)c3)C1C2 (stereo in doubt; (-)-7) [listing 2 of 2 here]	–	–	–	–	–	0.25
COc1ccc(/C=C2/C(=O)CC3(c4cccc(O)c4)CCN(C)C2C3)cc1 (stereo in doubt; 4) [listing 1 of 2 here]	–	–	–	–	–	0.53
COc1ccc(/C=C2/C(=O)CC3(c4cccc(O)c4)CCN(C)C2C3)cc1 (stereo in doubt; 4) [listing 2 of 2 here]	–	35 nM	4.1 nM	7.1 nM	–	–
CN1CCC2(c3cccc(O)c3)CC(=O)/C(=C/c3ccc(Cl)cc3)C1C2 (stereo in doubt; (+)-5) [listing 2 of 2 here]	–	6.4 nM	6.4 nM	336 nM	–	–
COc1ccc(/C=C2/C(=O)CC3(c4cccc(O)c4)CCN(C)C2C3)cc1 (single isomer, unassigned; (-)) [listing 2 of 2 here]	–	–	–	–	–	0.1
CN1CCC2(c3cccc(O)c3)CC(=O)/C(=C/c3ccc(Cl)cc3)C1C2 (single isomer, unassigned; (-)) [listing 2 of 2 here]	–	–	–	–	–	0.69
COc1ccc(/C=C2/C(=O)CC3(c4cccc(O)c4)CCN(C)C2C3)cc1 (single isomer, unassigned; (+)) [listing 2 of 2 here]	–	–	–	–	–	88
